From ChEMBL document CHEMBL3271986, “Studies on vitamin D (calciferol) and its analogues. 10. Side-chain analogues of 25-hydroxyvitamin D3” (J Med Chem, 1977)
Activity calls are given as the source filed them. No cut-off for these calls is given here.

Columns and labels:
Format in all cases: functional, organism-based
Gallus gallus [1] = assay: Induction of intestinal [45Ca2+] absorption in rachitic white leghorn cockerel assessed as radioactivity in serum at 32.5 nmol, ip measured up to 96 hrs relative to control
Procedure, shortened: (§1)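 Rachitic chicks (3 weeks on low-calcium diet lacking vitamin D, then zero-calcium diet for 3 days) were dosed ip in 0.2 ml propanediol-ethanol (3/1); solvent-only -D controls. At assay, 5 µCi 45Ca2+ plus 4 mg 40Ca2+ carrier was placed into the surgically exposed duodenum under light ether anesthesia. Serum radioactivity (0.2 ml) read 30 min later. Mean ± SEM, 8-10 birds.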

Gallus gallus [2] = assay: Induction of intestinal [45Ca2+] absorption in rachitic white leghorn cockerel assessed as radioactivity in serum up to 97.5 nmol, ip measured at 24 hrs relative to control; procedure, shortened: as §1
Gallus gallus [3] = assay: Induction of bone calcium mobilization in rachitic white leghorn cockerel assessed as Ca2+ level in serum at 32.5 nmol, ip measured up to 96 hrs by atomic absorption spectrometric analysis relative to control
Procedure, shortened: (§2)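 Cockerels raised 3 weeks on rachitogenic low-calcium diet without vitamin D, then zero-calcium diet for 3 days before assay. Compound given ip in 0.2 ml 1,2-propanediol-ethanol (3/1); -D controls received solvent only, +D controls 6.5 nmol vitamin D3 24 h before assay. Serum Ca2+ measured by atomic absorption spectrometry on diluted serum. Mean ± SEM, 8-10 birds.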

Gallus gallus [4] = assay: Induction of bone calcium mobilization in rachitic white leghorn cockerel assessed as Ca2+ level in serum up to 97.5 nmol, ip measured at 24 hrs by atomic absorption spectrometric analysis relative to control; procedure, shortened: as §2
Gallus gallus [5] = assay: Induction of intestinal [45Ca2+] absorption in rachitic white leghorn cockerel assessed as radioactivity in serum up to 78 nmol, ip treated 24 hrs prior to testing measured at 24 hrs post treatment
Procedure, shortened: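 Rachitic White Leghorn cockerels (3 weeks rachitogenic low-calcium diet without vitamin D, zero-calcium diet for the last 3 days). Dosed intraperitoneally in 0.2 ml propanediol-ethanol (3/1) 24 h before assay. Under light ether anaesthesia the duodenum was exposed and given 5 μCi 45Ca2+ plus 4 mg carrier 40Ca2+. After 30 min, decapitation; radioactivity counted in 0.2 ml serum. Mean ± SEM, 8-10 birds.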

Gallus gallus [6] = assay: Induction of bone calcium mobilization in rachitic white leghorn cockerel assessed as Ca2+ level in serum up to 78 nmol, ip treated 24 hrs prior to testing measured at 24 hrs post treatment by atomic absorption spectrometric analysis
Procedure, shortened: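 White Leghorn cockerels reared 3 weeks on a rachitogenic low-calcium diet without vitamin D, then zero-calcium diet for 3 days before assay. Single intraperitoneal dose in 0.2 ml 1,2-propanediol-ethanol (3/1) 24 h before assay; vehicle-only rachitic and vitamin D3 controls. Blood taken after decapitation and allowed to clot. Serum calcium measured by atomic absorption spectrometry on diluted samples. Mean ± SEM, 8-10 birds.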

Gallus gallus [7] = assay: Induction of bone calcium mobilization in rachitic white leghorn cockerel assessed as Ca2+ level in serum at 130 nmol, ip measured at 24 hrs by atomic absorption spectrometric analysis; procedure, shortened: as §2
Gallus gallus [8] = assay: Induction of intestinal [45Ca2+] absorption in rachitic white leghorn cockerel assessed as radioactivity in serum at 130 nmol, ip measured at 24 hrs; procedure, shortened: as §1

Compound	Activity (Gallus gallus [1])	Activity (Gallus gallus [2])	Activity (Gallus gallus [3])	Activity (Gallus gallus [4])	Activity (Gallus gallus [5])	Activity (Gallus gallus [6])	Activity (Gallus gallus [7])	Activity (Gallus gallus [8])
C=C1CC[C@H](O)C/C1=C/C=C1\CCC[C@]2(C)[C@@H]([C@H](C)C(C)(C)O)CC[C@@H]12	inactive	inactive	inactive	inactive				
C=C1CC[C@H](O)C/C1=C/C=C1\CCC[C@]2(C)[C@@H]([C@H](C)CCCC(C)C)CC[C@@H]12					Active	Active		
C=C1CC[C@H](O)C/C1=C/C=C1\CCC[C@]2(C)[C@@H]([C@H](C)CCCCC(C)(C)O)CC[C@@H]12					Active	Active	Active	Active
C=C1CC[C@H](O)C/C1=C/C=C1\CCC[C@]2(C)[C@@H]([C@H](C)CCC(C)(C)O)CC[C@@H]12	inactive	inactive	inactive	inactive				
C=C1CC[C@H](O)C/C1=C/C=C1\CCC[C@]2(C)[C@@H]([C@H](C)CC(C)(C)O)CC[C@@H]12	inactive	inactive	inactive	inactive				
C=C1CC[C@H](O)C/C1=C/C=C1\CCC[C@]2(C)[C@@H](C(C)(C)O)CC[C@@H]12	inactive	inactive	inactive	inactive				
